According to ChEMBL document CHEMBL1138008, “2-(2-[3-(pyridin-3-yloxy)phenyl]-2H-tetrazol-5-yl) pyridine: a highly potent, orally active, metabotropic glutamate subtype 5 (mGlu5) receptor antagonist” (Bioorg Med Chem Lett, 2004):

What was measured:
[1] = biological target: T1, Metabotropic glutamate receptor 5 (Homo sapiens, UniProt P41594); assay: Antagonistic activity against Metabotropic glutamate receptor 5 in [Ca2+] flux assay using glutamate (10 uM) as agonist; type: functional
Summary of the method: (§1)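 Functional mGlu5 antagonism was read as Ca²⁺ flux, with glutamate at 10 μM as agonist. Values come from n = 2–4 determinations, with SD < ±25%.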

[2] = Level in rat brain after 1 hr following 10 mg/kg dose ip; type: ADME, organism-based; design: dose 10 mg/kg, route intraperitoneal; details: read-out: Level
Summary of the method: (§2)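 Rats were dosed ip at 10 mg/kg in PEG 400/water (1:1 v/v), given as a solution or a suspension. Receptor occupancy, hippocampus drug level and plasma drug level were measured 1 h after dosing.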

[3] = biological target: T2, Metabotropic glutamate receptor 5 (Rattus norvegicus, UniProt P31424); assay: Binding affinity towards Metabotropic glutamate receptor was determined by displacing [3H]3-methoxy-5-(pyridin-2-ylethynyl)pyridine from rat cortical membranes
Summary of the method: (§3)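 Radioligand displacement of [³H]-3-methoxy-5-(pyridin-2-ylethynyl)pyridine used rat cortical membranes. Values come from n = 2–4 determinations, with SD < ±25%.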

[4] = Plasma level after 1 hr following 10 mg/kg dose ip; type: ADME, organism-based; design: dose 10 mg/kg, route intraperitoneal; details: rat, read-out: Level; summary of the method: as §2
[5] = biological target: Metabotropic glutamate receptor 5 (Rattus norvegicus) (UniProt P31424); assay: Percent occupancy of the Metabotropic glutamate receptor 5 by the [3H]3-methoxy-5-(pyridin-2-ylethynyl)pyridine ligand 1 hr post-administration of 10 mg/kg compound ip; type: organism-based; design: dose 10 mg/kg; summary of the method: as §2
[6] = biological target: T2, Metabotropic glutamate receptor 5; assay: Binding affinity towards Metabotropic glutamate receptor was determined by displacing [3H]3-methoxy-5-(pyridin-2-ylethynyl)pyridine from rat cortical membranes; NA=Not active; summary of the method: as §3
[7] = biological target: T1, Metabotropic glutamate receptor 5; assay: Antagonistic activity against Metabotropic glutamate receptor 5 in [Ca2+] flux assay using glutamate (10 uM) as agonist; NA=Not active; type: functional; summary of the method: as §1
[8] = Plasma clearance after i.v. dosing at 2 mg/kg, p.o. dosing at 10 mg/kg. In solution of PEG 400/water in rat; type: ADME, organism-based; details: iv, read-out: Clp
Summary of the method: (§4)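 Rats were dosed iv at 2 mg/kg and orally at 10 mg/kg, in solution in PEG 400/water (1:1 v/v).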

[9] = Plasma clearance after i.v. dosing at 1 mg/kg, p.o. dosing at 1 mg/kg. In solution of PEG 400/water in dog; type: ADME, organism-based, Canis lupus familiaris; details: iv, read-out: Clp
[10] = Volume of distribution after i.v. dosing at 1 mg/kg, p.o. dosing at 1 mg/kg. In solution of PEG 400/water in dog; type: ADME, organism-based, Canis lupus familiaris; details: in vivo, iv
[11] = Oral bioavailability after i.v. dosing at 2 mg/kg, p.o. dosing at 10 mg/kg. In solution of PEG 400/water in rat; type: ADME, organism-based; details: in vivo; summary of the method: as §4
[12] = Plasma clearance after i.v. dosing at 1 mg/kg, p.o. dosing at 1 mg/kg. In solution of PEG 400/water in monkey; type: ADME, organism-based; details: cercopithecidae, iv, read-out: Clp
[13] = Half life after i.v. dosing at 1 mg/kg, p.o. dosing at 1 mg/kg. In solution of PEG 400/water in monkey; type: ADME, organism-based; details: cercopithecidae, in vivo
[14] = Volume of distribution after i.v. dosing at 2 mg/kg, p.o. dosing at 10 mg/kg. In solution of PEG 400/water in rat; type: ADME, organism-based; details: in vivo, iv; summary of the method: as §4
[15] = Half life after i.v. dosing at 2 mg/kg, p.o. dosing at 10 mg/kg. In solution of PEG 400/water in rat; type: ADME, organism-based; details: in vivo; summary of the method: as §4
[16] = Volume of distribution after i.v. dosing at 1 mg/kg, p.o. dosing at 1 mg/kg. In solution of PEG 400/water in monkey; type: ADME, organism-based; details: cercopithecidae, in vivo, iv
[17] = Maximum concentration after i.v. dosing at 1 mg/kg, p.o. dosing at 1 mg/kg. In solution of PEG 400/water in monkey; type: ADME, organism-based; details: cercopithecidae, in vivo, po
[18] = Oral bioavailability after i.v. dosing at 1 mg/kg, p.o. dosing at 1 mg/kg. In solution of PEG 400/water in dog; type: ADME, organism-based, Canis lupus familiaris; details: in vivo
[19] = Oral bioavailability after i.v. dosing at 1 mg/kg, p.o. dosing at 1 mg/kg. In solution of PEG 400/water in monkey; type: ADME, organism-based; details: cercopithecidae, in vivo
[20] = Maximum concentration after i.v. dosing at 1 mg/kg, p.o. dosing at 1 mg/kg. In solution of PEG 400/water in dog; type: ADME, organism-based, Canis lupus familiaris; details: in vivo, po
[21] = Maximum concentration after i.v. dosing at 2 mg/kg, p.o. dosing at 10 mg/kg. In solution of PEG 400/water in rat; type: ADME, organism-based; details: in vivo, po; summary of the method: as §4
[22] = Half life after i.v. dosing at 1 mg/kg, p.o. dosing at 1 mg/kg. In solution of PEG 400/water in dog; type: ADME, organism-based, Canis lupus familiaris; details: in vivo

T2 sequence (P31424 whole entry): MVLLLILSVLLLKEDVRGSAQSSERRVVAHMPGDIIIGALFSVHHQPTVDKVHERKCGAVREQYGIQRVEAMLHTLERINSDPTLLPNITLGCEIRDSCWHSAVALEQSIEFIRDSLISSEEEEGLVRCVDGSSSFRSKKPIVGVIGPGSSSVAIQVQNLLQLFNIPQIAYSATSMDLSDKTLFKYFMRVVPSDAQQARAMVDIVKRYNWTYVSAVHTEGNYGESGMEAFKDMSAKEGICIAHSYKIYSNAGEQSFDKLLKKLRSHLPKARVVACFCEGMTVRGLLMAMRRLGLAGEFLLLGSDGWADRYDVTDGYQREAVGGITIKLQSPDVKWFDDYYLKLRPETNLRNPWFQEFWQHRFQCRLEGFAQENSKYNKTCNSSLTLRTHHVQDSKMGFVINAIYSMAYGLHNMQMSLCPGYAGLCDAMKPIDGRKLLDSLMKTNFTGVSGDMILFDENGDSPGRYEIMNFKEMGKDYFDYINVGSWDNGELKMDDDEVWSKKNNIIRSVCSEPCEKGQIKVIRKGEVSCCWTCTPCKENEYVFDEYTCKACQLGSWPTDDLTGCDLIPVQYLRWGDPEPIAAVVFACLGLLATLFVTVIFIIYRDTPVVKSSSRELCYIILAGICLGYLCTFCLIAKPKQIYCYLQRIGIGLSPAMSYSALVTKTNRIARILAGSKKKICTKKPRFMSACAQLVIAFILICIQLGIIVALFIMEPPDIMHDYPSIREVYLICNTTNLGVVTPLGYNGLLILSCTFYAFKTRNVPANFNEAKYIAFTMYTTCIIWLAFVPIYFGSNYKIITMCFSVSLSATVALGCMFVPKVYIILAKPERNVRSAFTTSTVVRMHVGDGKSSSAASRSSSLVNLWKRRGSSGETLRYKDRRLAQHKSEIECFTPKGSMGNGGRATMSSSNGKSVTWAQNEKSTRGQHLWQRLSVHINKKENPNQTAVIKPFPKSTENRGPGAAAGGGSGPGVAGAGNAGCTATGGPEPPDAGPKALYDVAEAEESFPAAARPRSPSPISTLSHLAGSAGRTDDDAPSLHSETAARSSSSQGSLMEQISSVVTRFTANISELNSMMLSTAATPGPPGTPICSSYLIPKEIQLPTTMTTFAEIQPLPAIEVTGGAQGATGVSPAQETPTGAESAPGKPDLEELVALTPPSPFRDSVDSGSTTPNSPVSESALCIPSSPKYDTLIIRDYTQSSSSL
Sequence of Metabotropic glutamate receptor 5 (Rattus norvegicus) (P31424 21-1203 limits assumed): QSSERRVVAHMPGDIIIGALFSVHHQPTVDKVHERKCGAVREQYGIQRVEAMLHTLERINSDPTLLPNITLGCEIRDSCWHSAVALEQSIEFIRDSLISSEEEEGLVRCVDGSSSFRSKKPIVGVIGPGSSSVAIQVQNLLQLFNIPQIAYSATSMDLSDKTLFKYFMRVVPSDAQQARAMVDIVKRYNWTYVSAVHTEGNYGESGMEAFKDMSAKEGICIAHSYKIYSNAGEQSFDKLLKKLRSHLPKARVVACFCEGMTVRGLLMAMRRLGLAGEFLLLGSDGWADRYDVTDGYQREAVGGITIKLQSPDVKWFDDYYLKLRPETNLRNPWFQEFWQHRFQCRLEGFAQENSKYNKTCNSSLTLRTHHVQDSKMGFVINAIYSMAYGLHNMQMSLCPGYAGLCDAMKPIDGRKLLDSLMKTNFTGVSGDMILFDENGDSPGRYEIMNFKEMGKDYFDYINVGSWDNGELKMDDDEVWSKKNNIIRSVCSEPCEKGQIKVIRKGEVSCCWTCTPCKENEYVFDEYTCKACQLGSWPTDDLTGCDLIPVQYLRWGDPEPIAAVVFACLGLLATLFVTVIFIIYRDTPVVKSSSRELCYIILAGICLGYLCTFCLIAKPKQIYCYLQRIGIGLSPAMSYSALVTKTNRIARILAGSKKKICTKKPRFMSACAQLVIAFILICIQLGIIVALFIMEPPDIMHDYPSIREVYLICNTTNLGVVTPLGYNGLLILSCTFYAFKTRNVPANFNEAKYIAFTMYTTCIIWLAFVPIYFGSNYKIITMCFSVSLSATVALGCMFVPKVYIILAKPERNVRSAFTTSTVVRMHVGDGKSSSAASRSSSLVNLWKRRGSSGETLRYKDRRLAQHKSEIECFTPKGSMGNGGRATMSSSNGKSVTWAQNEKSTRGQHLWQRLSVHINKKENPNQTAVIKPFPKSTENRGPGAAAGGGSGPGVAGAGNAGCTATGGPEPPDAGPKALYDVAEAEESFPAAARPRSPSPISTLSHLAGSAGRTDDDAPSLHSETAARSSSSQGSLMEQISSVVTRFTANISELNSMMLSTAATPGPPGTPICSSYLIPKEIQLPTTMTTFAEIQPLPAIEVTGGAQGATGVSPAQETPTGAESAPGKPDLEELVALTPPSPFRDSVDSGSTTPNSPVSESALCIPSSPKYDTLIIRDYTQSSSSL
T1 sequence (P41594 whole entry): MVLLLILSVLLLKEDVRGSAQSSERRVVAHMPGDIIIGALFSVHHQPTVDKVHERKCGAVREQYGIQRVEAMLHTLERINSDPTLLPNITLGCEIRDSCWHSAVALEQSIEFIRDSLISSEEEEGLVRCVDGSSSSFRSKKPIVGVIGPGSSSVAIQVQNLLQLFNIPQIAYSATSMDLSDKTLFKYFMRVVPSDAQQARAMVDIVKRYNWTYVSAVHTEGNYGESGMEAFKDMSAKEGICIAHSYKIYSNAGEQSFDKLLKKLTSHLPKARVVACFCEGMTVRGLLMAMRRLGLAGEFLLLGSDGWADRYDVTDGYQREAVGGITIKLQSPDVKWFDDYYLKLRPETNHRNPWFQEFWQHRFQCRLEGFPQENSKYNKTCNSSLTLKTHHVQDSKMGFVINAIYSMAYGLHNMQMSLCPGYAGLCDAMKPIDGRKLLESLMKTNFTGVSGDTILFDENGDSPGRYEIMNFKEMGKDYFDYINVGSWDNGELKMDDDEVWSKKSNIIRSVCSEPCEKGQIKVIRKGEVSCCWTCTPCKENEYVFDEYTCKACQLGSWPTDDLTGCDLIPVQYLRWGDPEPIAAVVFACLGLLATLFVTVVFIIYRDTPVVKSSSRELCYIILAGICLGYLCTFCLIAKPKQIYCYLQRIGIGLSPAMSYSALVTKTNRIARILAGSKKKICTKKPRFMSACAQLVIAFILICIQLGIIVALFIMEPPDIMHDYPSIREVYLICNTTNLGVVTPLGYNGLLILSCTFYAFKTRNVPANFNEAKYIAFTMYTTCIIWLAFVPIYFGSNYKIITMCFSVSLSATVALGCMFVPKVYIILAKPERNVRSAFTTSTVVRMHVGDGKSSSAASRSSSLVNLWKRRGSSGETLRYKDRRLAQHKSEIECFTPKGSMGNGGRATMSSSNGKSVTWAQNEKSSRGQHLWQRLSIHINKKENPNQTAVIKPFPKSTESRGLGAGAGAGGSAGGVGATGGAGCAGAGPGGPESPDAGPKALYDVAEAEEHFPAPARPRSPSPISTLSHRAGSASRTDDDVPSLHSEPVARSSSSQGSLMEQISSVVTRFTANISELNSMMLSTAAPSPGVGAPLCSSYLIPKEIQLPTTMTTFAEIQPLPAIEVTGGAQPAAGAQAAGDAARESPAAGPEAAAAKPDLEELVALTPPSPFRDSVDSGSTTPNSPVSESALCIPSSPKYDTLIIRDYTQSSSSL

Row | IC50 [1] [nM] | concentration at 1 h [2] [µM] | Ki [3] [nM] | concentration at 1 h [4] [µM] | Occupancy [5] [%] | SMILES | also measured
1 | 73 | 12 | 186 | 13 | 96 | N#Cc1cccc(-n2nnc(-c3ccccn3)n2)c1 | –
2 | 16 | – | 25 | – | – | Fc1cc(-n2nnc(-c3ccccn3)n2)cc(-n2ccc3cccnc32)c1 | –
3 | 1460 | – | 617 | – | – | c1ccc(Oc2cccc(-n3nnc(-c4ccccn4)n3)c2)cc1 | –
4 | 3.9 | 9.7 | – | 8.7 | 97 | N#Cc1cc(F)cc(-n2nnc(-c3ccccn3)n2)c1 | –
5 | 17 | 2.7 | 38 | 0.9 | 43 | Fc1cc(Cc2cccnc2)cc(-n2nnc(-c3ccccn3)n2)c1 | –
6 | 30 | – | 59 | – | 60 | c1ccc(-c2nnn(-c3cccc(Oc4cccnc4)c3)n2)nc1 | –
7 | – | – | – | – | – | c1ccc(-c2nnn(-c3cccc(Oc4ccncc4)c3)n2)nc1 | Ki [6]: Not Active; IC50 [7]: Not Active
8 | 13 | 1.5 | 16 | 3.4 | 83 | Fc1cc(Sc2cccnc2)cc(-n2nnc(-c3ccccn3)n2)c1 | –
9 | 124 | – | 29 | – | – | Fc1cc(Nc2cccnc2)cc(-n2nnc(-c3ccccn3)n2)c1 | –
10 | 6.7 | 6.7 | 12 | 7.4 | – | Fc1cc(Oc2cccnc2)cc(-n2nnc(-c3ccccn3)n2)c1 | clearance [8]: 21 mL/min/kg; clearance [9]: 14 mL/min/kg; Vd [10]: 1.5 L/kg; bioavailability [11]: 100%; clearance [12]: 7.7 mL/min/kg; half-life [13]: 2.5 h; Vd [14]: 22 L/kg; half-life [15]: 2.7 h; Vd [16]: 0.7 L/kg; Cmax [17]: 0.3 µM; bioavailability [18]: 54%; bioavailability [19]: 27%; Cmax [20]: 1.4 µM; Cmax [21]: 11 µM; half-life [22]: 2.3 h
11 | 737 | – | 633 | – | – | c1ccc(-c2nnn(-c3ccc(Oc4cccnc4)cc3)n2)nc1 | –
12 | 22 | 4.9 | 30 | 3.5 | 58 | CN(c1cccnc1)c1cc(F)cc(-n2nnc(-c3ccccn3)n2)c1 | –
13 | 2860 | – | 633 | – | – | c1ccc(Oc2cccc(-n3nnc(-c4ccccn4)n3)c2)nc1 | –
14 | 1580 | – | – | – | – | c1ccc(-c2nnn(-c3ccccc3Oc3cccnc3)n2)nc1 | –
